Tests used:
Assay type in all cases: functional
SN12C [1] = assay: Growth inhibition of human SN12C cells assessed as cell growth at 10^-4 M incubated for 48 hrs by sulforhodamine B assay; conditions: read-out: Activity
[2] = Growth inhibition of human PC3 cells assessed as cell growth at 10^-4 M incubated for 48 hrs by sulforhodamine B assay; conditions: PC-3, 48 h, read-out: Activity
[3] = Growth inhibition of human BT549 cells incubated for 48 hrs by sulforhodamine B assay; conditions: BT-549, 48 h
Summary of the method: (§1)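 Five-dose assay: five concentrations from 10-fold or ½-log serial dilutions. Cells are plated at 5,000–40,000 per well according to doubling time, grown 24 h, then exposed 48 h at 37 °C, 5% CO₂. Fixed with cold 50% TCA (final addition) for 60 min at 4 °C and stained with 0.4% SRB in 1% acetic acid. Bound dye is solubilized in 10 mM Tris base and read at 515 nm. GI₅₀ is where [(Ti−Tz)/(C−Tz)]×100 = 50, with a time-zero plate as Tz.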

[4] = Growth inhibition of human OVCAR4 cells assessed as cell growth at 10^-8 M incubated for 48 hrs by sulforhodamine B assay; conditions: OVCAR-4, 48 h, read-out: Activity
SN12C [5] = assay: Growth inhibition of human SN12C cells assessed as cell growth at 10^-8 M incubated for 48 hrs by sulforhodamine B assay; conditions: read-out: Activity
[6] = Growth inhibition of human PC3 cells assessed as cell growth at 10^-8 M incubated for 48 hrs by sulforhodamine B assay; conditions: PC-3, 48 h, read-out: Activity
A549 = assay: Growth inhibition of human A549/ATCC cells assessed as cell growth at 10^-7 M incubated for 48 hrs by sulforhodamine B assay; conditions: A549, 48 h, read-out: Activity; summary of the method: as §1
[7] = Growth inhibition of human HCT116 cells assessed as cell growth at 10^-7 M incubated for 48 hrs by sulforhodamine B assay; conditions: HCT-116, 48 h, read-out: Activity
Summary of the method: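 Cells seeded at 5,000–40,000/well according to doubling time and preincubated 24 h at 37 °C, 5% CO2. Time-zero plates were TCA-fixed. DMSO concentrate was diluted in medium with 50 µg/ml gentamicin to give five concentrations (10-fold or ½ log steps), then exposed 48 h. Cells were TCA-fixed, stained with 0.4% SRB and read at 515 nm. Percent growth was taken against time-zero and control; GI50, TGI and LC50 derived.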

[8] = Growth inhibition of human TK10 cells assessed as cell growth at 10^-5 M incubated for 48 hrs by sulforhodamine B assay; conditions: TK-10, 48 h, read-out: Activity
[9] = Growth inhibition of human SF539 cells assessed as cell growth at 10^-4 M incubated for 48 hrs by sulforhodamine B assay; conditions: SF-539, 48 h, read-out: Activity
SK-MEL-5 = assay: Growth inhibition of human SK-MEL-5 cells assessed as cell growth at 10^-4 M incubated for 48 hrs by sulforhodamine B assay; conditions: SK-MEL-5, 48 h, read-out: Activity
[10] = Growth inhibition of human UACC62 cells assessed as cell growth at 10^-4 M incubated for 48 hrs by sulforhodamine B assay; conditions: UACC-62, 48 h, read-out: Activity
SK-MEL-28 = assay: Growth inhibition of human SK-MEL-28 cells assessed as cell growth at 10 uM incubated for 48 hrs by sulforhodamine B assay; conditions: SK-MEL-28, 48 h, read-out: Activity
[11] = Growth inhibition of human SKOV3 cells assessed as cell growth at 10 uM incubated for 48 hrs by sulforhodamine B assay; conditions: SK-OV-3, 48 h, read-out: Activity
786-0 [12] = assay: Growth inhibition of human 786-0 cells assessed as cell growth at 10 uM incubated for 48 hrs by sulforhodamine B assay; conditions: 786-0, 48 h, read-out: Activity
Summary of the method: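 One-dose screen at 10 µM final. Cells are plated at 5,000–40,000 per well according to doubling time and preincubated 24 h at 37 °C, 5% CO₂. Compound (DMSO stock diluted in medium with 50 µg/ml gentamicin) is then added for 48 h. Growth percent is read by sulforhodamine B staining, absorbance at 515 nm.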

786-0 [13] = assay: Growth inhibition of human 786-0 cells assessed as cell growth at 10^-7 M incubated for 48 hrs by sulforhodamine B assay; conditions: 786-0, 48 h, read-out: Activity; summary of the method: as §1
KM12 [14] = assay: Growth inhibition of human KM12 cells assessed as cell growth at 10^-6 M incubated for 48 hrs by sulforhodamine B assay; conditions: KM12, 48 h, read-out: Activity
[15] = Growth inhibition of human SF268 cells assessed as cell growth at 10^-6 M incubated for 48 hrs by sulforhodamine B assay; conditions: SF-268, 48 h, read-out: Activity
HT-29 = assay: Growth inhibition of human HT-29 cells assessed as cell growth at 10^-5 M incubated for 48 hrs by sulforhodamine B assay; conditions: HT-29, 48 h, read-out: Activity
SR = assay: Growth inhibition of human SR cells assessed as cell growth at 10 uM incubated for 48 hrs by sulforhodamine B assay; conditions: read-out: Activity
KM12 [16] = assay: Growth inhibition of human KM12 cells assessed as cell growth at 10 uM incubated for 48 hrs by sulforhodamine B assay; conditions: KM12, 48 h, read-out: Activity
[17] = read-out: LC50 (the source's name)
[18] = read-out: pLC50 (the source's name) (converted)

## c1ccc(-c2nc(Nc3ccc(-c4nc5ccccc5[nH]4)cc3)nc(N3CCOCC3)n2)cc1
SN12C [1]
  growth at 100 µM: -59%
[2]
  growth at 100 µM: -82%
[3]; read-out: GI50
  GI50: 1.98 µM
[3]; [17]
  CC50: 7.68 µM
[3]; read-out: TGI
  TGI: 3.9 µM
[3]; read-out: pGI50 (converted)
  GI50: 2 µM
[3]; [18]
  CC50: 7.76 µM
[3]; read-out: pTGI (converted)
  TGI: 3.89 µM
[4]
  growth at 0.01 µM: 104%
SN12C [5]
  growth at 0.01 µM: 96%
[6]
  growth at 0.01 µM: 99%
A549
  growth at 0.1 µM: 97%
[7]
  growth at 0.1 µM: 100%
[8]
  growth at 10 µM: -87%
[9]
  growth at 100 µM: -90%
SK-MEL-5
  growth at 100 µM: -91%
[10]
  growth at 100 µM: -75%
SK-MEL-28
  growth at 10 µM: -82.8%
[11]
  growth at 10 µM: -30.3%
786-0 [12]
  growth at 10 µM: -88.9%
786-0 [13]
  growth at 0.1 µM: 78%
KM12 [14]
  growth at 1 µM: 85%
[15]
  growth at 1 µM: 86%
HT-29
  growth at 10 µM: -70%
SR
  growth at 10 µM: 8.94%
KM12 [16]
  growth at 10 µM: -76.6%

## Fc1ccc(-c2nc(Nc3ccc(-c4nc5ccccc5[nH]4)cc3)nc(N3CCOCC3)n2)cc1
SN12C [1]
  growth at 100 µM: -21%
[2]
  growth at 100 µM: -6%
[3]; read-out: GI50
  GI50: 1.74 µM
[3]; read-out: TGI
  TGI: 4.07 µM
[3]; read-out: pGI50 (converted)
  GI50: 1.74 µM
[3]; read-out: pTGI (converted)
  TGI: 4.07 µM
[4]
  growth at 0.01 µM: 99%
SN12C [5]
  growth at 0.01 µM: 95%
[6]
  growth at 0.01 µM: 100%
A549
  growth at 0.1 µM: 100%
[7]
  growth at 0.1 µM: 94%
[8]
  growth at 10 µM: -7%
[9]
  growth at 100 µM: -84%
SK-MEL-5
  growth at 100 µM: -90%
[10]
  growth at 100 µM: -45%
SK-MEL-28
  growth at 10 µM: -34%
[11]
  growth at 10 µM: 19.6%
786-0 [12]
  growth at 10 µM: -60%
786-0 [13]
  growth at 0.1 µM: 97%
KM12 [14]
  growth at 1 µM: 86%
[15]
  growth at 1 µM: 89%
HT-29
  growth at 10 µM: -35%
SR
  growth at 10 µM: 6.01%
KM12 [16]
  growth at 10 µM: 12.4%

## Clc1ccc(-c2nc(Nc3ccc(-c4nc5ccccc5[nH]4)cc3)nc(N3CCOCC3)n2)cc1
SN12C [1]
  growth at 100 µM: -14%
[2]
  growth at 100 µM: -45%
[3]; read-out: GI50
  GI50: 1.73 µM
[3]; read-out: TGI
  TGI: 3.68 µM
[3]; read-out: pGI50 (converted)
  GI50: 1.74 µM
[3]; read-out: pTGI (converted)
  TGI: 3.72 µM
[4]
  growth at 0.01 µM: 103%
SN12C [5]
  growth at 0.01 µM: 95%
[6]
  growth at 0.01 µM: 98%
A549
  growth at 0.1 µM: 99%
[7]
  growth at 0.1 µM: 93%
[8]
  growth at 10 µM: -96%
[9]
  growth at 100 µM: -38%
SK-MEL-5
  growth at 100 µM: -51%
[10]
  growth at 100 µM: -13%
SK-MEL-28
  growth at 10 µM: -84.7%
[11]
  growth at 10 µM: -89.9%
786-0 [12]
  growth at 10 µM: -94.5%
786-0 [13]
  growth at 0.1 µM: 92%
KM12 [14]
  growth at 1 µM: 14%
[15]
  growth at 1 µM: 3%
HT-29
  growth at 10 µM: -74%
SR
  growth at 10 µM: -83.3%
KM12 [16]
  growth at 10 µM: -91.3%

## c1ccc2[nH]c(-c3ccc(Nc4nc(N5CCCCC5)nc(N5CCOCC5)n4)cc3)nc2c1
SN12C [1]
  growth at 100 µM: -12%
[2]
  growth at 100 µM: -19%
[3]; read-out: GI50
  GI50: 2.07 µM
[3]; [17]
  CC50: 92.7 µM
[3]; read-out: TGI
  TGI: 5.2 µM
[3]; read-out: pGI50 (converted)
  GI50: 2.09 µM
[3]; [18]
  CC50: 93.3 µM
[3]; read-out: pTGI (converted)
  TGI: 5.25 µM
[4]
  growth at 0.01 µM: 101%
SN12C [5]
  growth at 0.01 µM: 95%
[6]
  growth at 0.01 µM: 96%
A549
  growth at 0.1 µM: 96%
[7]
  growth at 0.1 µM: 94%
[8]
  growth at 10 µM: -4%
[9]
  growth at 100 µM: -76%
SK-MEL-5
  growth at 100 µM: -95%
[10]
  growth at 100 µM: -38%
SK-MEL-28
  growth at 10 µM: -30.2%
[11]
  growth at 10 µM: 22.5%
786-0 [12]
  growth at 10 µM: -57.3%
786-0 [13]
  growth at 0.1 µM: 97%
KM12 [14]
  growth at 1 µM: 93%
[15]
  growth at 1 µM: 96%
HT-29
  growth at 10 µM: -36%
SR
  growth at 10 µM: 9.79%
KM12 [16]
  growth at 10 µM: 14.3%
